Data published in ChEMBL document CHEMBL1124010, “Synthesis and pharmacology of trans-4-n-propyl-3,4,4a,10b-tetrahydro-2H,5H-1-benzopyrano[4,3-b ]-1,4-oxazin-7- and -9-ols: the significance of nitrogen pKa values for central dopamine receptor activation” (J Med Chem, 1988).
Active and inactive are the calls of the source. No cut-off for these calls is given here.

Assays:
Rattus norvegicus [1] = assay: In Vivo effect on concentration of DOPAC in rat striatum at dose of 10 umol/kg administered intraperitoneally; format: functional
Outline: (§1)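 Female Wistar-derived rats (180–220 g) were given drug ip in saline and killed by cervical dislocation 1 h later. Striata were frozen and homogenized in 0.1 M perchloric acid, then centrifuged (3000g, 7 °C, 15 min). DOPAC and HVA were purified on Sephadex G10, separated by RP18 HPLC with electrochemical detection, and expressed as % of control.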

Rattus norvegicus [2] = assay: In Vivo effect on concentration of HVA in rat striatum at dose of 10 umol/kg administered intraperitoneally; format: functional; outline: as §1
Rattus norvegicus [3] = assay: In Vivo effect of agonist on the induction of stereotypy (continuous sniffing behavior in rat) at 10 umol/kg
[4] = Ionization constant in presence of nitrogen; format: physicochemical; details: read-out: pKa1
Outline: (§2)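 pKa was determined by the Albert and Serjeant method, as the mean of three to four determinations.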

[5] = Ionization constant in presence of hydroxyl; format: physicochemical; details: read-out: pKa2; outline: as §2
[6] = Partition coefficient in octanol-buffer at a pH 7.4; format: physicochemical
Outline: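 Distribution between 1-octanol and Na⁺/K⁺-phosphate buffer at pH 7.4, each phase presaturated with the other. Tubes were shaken closed and phases separated by centrifugation. Concentrations were measured by HPLC (C18) with electrochemical detection.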

Rattus norvegicus [7] = assay: In Vivo effect on concentration of HVA in rat striatum at 1 umol/kg; format: functional
Rattus norvegicus [8] = assay: In Vivo effect on concentration of DOPAC in rat striatum at 1 umol/kg; format: functional
Rattus norvegicus [9] = assay: In Vivo effect of agonist on the induction of stereotypy (continuous sniffing behavior in rat) at 0.4 umol/kg; format: functional
Rattus norvegicus [10] = assay: In Vivo effect on concentration of DOPAC in rat striatum at dose of 0.4 umol/kg administered intraperitoneally; format: functional
[11] = biological target: Dopamine D2 receptor (Bos taurus); assay: Potency to displace the specific in vitro binding of [3H]N-0437 to calf striatal membrane
Rattus norvegicus [12] = assay: In Vivo effect on concentration of HVA in rat striatum at dose of 0.4 umol/kg administered intraperitoneally; format: functional
D(2) dopamine receptor = D(2) dopamine receptor (Rattus norvegicus, UniProt P61169); assay: Potency to displace the specific in vitro binding of [3H]DP-5,6-ADTN to rat striatal membrane; set-up: species or system Striatum
D(2) dopamine receptor, sequence (P61169 whole entry): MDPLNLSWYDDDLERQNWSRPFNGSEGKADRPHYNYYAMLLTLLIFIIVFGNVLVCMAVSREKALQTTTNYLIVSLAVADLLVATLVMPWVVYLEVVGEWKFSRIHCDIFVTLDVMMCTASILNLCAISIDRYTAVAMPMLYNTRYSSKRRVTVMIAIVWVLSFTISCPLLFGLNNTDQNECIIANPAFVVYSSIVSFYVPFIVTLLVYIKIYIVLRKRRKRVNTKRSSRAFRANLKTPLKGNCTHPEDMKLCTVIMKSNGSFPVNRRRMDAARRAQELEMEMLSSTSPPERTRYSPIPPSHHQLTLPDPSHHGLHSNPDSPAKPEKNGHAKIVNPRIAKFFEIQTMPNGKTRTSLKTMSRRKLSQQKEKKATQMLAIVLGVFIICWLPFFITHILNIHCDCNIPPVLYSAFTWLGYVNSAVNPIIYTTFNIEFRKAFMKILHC
Outline: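 Homogenized, washed rat striatal membranes were incubated with [³H]-DP-5,6-ADTN. Nonspecific binding was defined with 10⁻⁶ M (+)-butaclamol. Competitor was tested over 10⁻¹¹–10⁻⁴ M, in triplicate.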

Rattus norvegicus [13] = assay: In Vivo effect of agonist on the induction of stereotypy (continuous sniffing behavior in rat) ED50
Rattus norvegicus [14] = assay: In vivo effect on concentration of DOPAC in rat striatum at dose of 10 umol/kg administered intraperitoneally; format: functional; outline: as §1
Rattus norvegicus [15] = assay: In Vivo effect of agonist on the induction of stereotypy (continuous sniffing behavior in rat) at 10 umol/kg; Inactive; format: functional, organism-based

Compound | Control (Rattus norvegicus [2]) [%] | pKa [4] | pKa [5] | logD [6] | IC50 (D(2) dopamine receptor) [nM] | other results
CN1CCc2cccc3c2[C@H]1Cc1ccc(O)c(O)c1-3 [APOMORPHINE] | 40 | – | – | – | – | Control (Rattus norvegicus [1]): 48%; ED50 (Rattus norvegicus [3]): 2.3 µmol/kg
CCCN(CCC)C1CCc2ccc(O)cc2C1 (stereo not given) | – | 9.4 | 10.7 | 1.45 | – | Control (Rattus norvegicus [7]): 56%; Control (Rattus norvegicus [8]): 72%
CCCN1CCO[C@@H]2c3cccc(O)c3CC[C@H]21 | – | 7.4 | 10.5 | 2.22 | 75 | ED50 (Rattus norvegicus [9]): 7.5 mg/kg; Control (Rattus norvegicus [10]): 101%; IC50 [11]: 24 nM; Control (Rattus norvegicus [12]): 86%
CCCN(CCC)C1CCc2c(O)cccc2C1 (stereo not given) [5-OH-DPAT] | – | 9.4 | 10.9 | 1.53 | – | Control (Rattus norvegicus [7]): 60%; Control (Rattus norvegicus [8]): 73%
CCCN1CCO[C@@H]2c3cc(O)ccc3CC[C@H]21 [NAXAGOLIDE] | – | 7.5 | 10.9 | 2.09 | 3 | Control (Rattus norvegicus [10]): 67%; Control (Rattus norvegicus [12]): 44%; ED50 (Rattus norvegicus [13]): 0.5 µmol/kg
CCCN1CCO[C@@H]2c3cc(O)ccc3OC[C@H]21 | 100 | 6.1 | 10.3 | 1.97 | 3070 | Control (Rattus norvegicus [14]): 100%; ED50 (Rattus norvegicus [15]): inactive
CCCN(CCC)C1COc2ccc(O)cc2C1 (stereo not given) | – | 8.1 | 9.6 | 2.39 | – | –
CCCN(CCC)C1COc2c(O)cccc2C1 (stereo not given) | – | 8.2 | 9.9 | 2.44 | 4 | –
CCCN1CCO[C@@H]2c3cccc(O)c3OC[C@H]21 | 110 | 5.8 | 10.2 | 1.93 | 2920 | Control (Rattus norvegicus [1]): 108%; IC50 [11]: 8900 nM; ED50 (Rattus norvegicus [15]): inactive
